Measured values: ChEMBL document CHEMBL4364301 (Eur J Med Chem, 2019)

Tests used:
Assay type in all cases: functional
DU-145 = experiment: Antiproliferative activity against human DU145 cells assessed as reduction in cell growth incubated for 96 hrs by propidium iodide based 2D monolayer assay
In short: (§1)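 After 24 h recovery, compound in medium or medium alone (control wells) was added at 10 half-log concentrations from 0.0032 to 100 µM, in triplicate, with at most 0.3% DMSO. After 96 h, wells were PBS-washed, stained with 7 µg/ml PI and 0.1% Triton X-100, and fluorescence read at 530/620 nm. IC50 came from a 4-parameter fit, geometric mean.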

CWR22R = experiment: Antiproliferative activity against human 22Rv1 cells assessed as reduction in cell growth incubated for 96 hrs by propidium iodide based 2D monolayer assay; in short: as §1
LNCaP [1] = experiment: Antiproliferative activity against human LNCAP cells assessed as reduction in cell growth incubated for 96 hrs by propidium iodide based 2D monolayer assay; in short: as §1
VCaP [2] = experiment: Antiproliferative activity against human VCaP cells assessed as reduction in cell growth incubated for 96 hrs by propidium iodide based 2D monolayer assay
In short: (§2)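 VCaP cells in RPMI 1640 with 10% FCS at 37 °C, 5% CO2, seeded 4,000–20,000 cells/well and left 24 h before dosing. Compounds from DMSO stocks were diluted in half-log steps in medium, 10 concentrations 0.0032–100 μM, triplicate wells, max 0.3% DMSO. After 96 h, cells were washed, stained with 7 μg/ml propidium iodide plus 0.1% Triton X-100 for 1–2 h at room temperature, and fluorescence read at ex 530/em 620 nm.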

VCaP [3] = experiment: Antiproliferative activity against human VCaP cells assessed as T/C value at 3.2 x 10^-3 uM incubated for 96 hrs by propidium iodide based 2D monolayer assay; in short: as §2
VCaP [4] = experiment: Antiproliferative activity against human VCaP cells assessed as T/C value at 1 x 10^-2 uM incubated for 96 hrs by propidium iodide based 2D monolayer assay
In short: as §1, with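 “Cells were kept in RPMI 1640 with 25 mM HEPES, 10% FCS and gentamicin at 37 °C under 5% CO2, and plated at 4,000-20,000 cells/well. After 24” for “After 24”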

VCaP [5] = experiment: Antiproliferative activity against human VCaP cells assessed as T/C value at 3.2 x 10^-2 uM incubated for 96 hrs by propidium iodide based 2D monolayer assay; in short: as §2
VCaP [6] = experiment: Antiproliferative activity against human VCaP cells assessed as T/C value at 1 x 10^-1 uM incubated for 96 hrs by propidium iodide based 2D monolayer assay
In short: as §1, with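 “Cells were kept in RPMI 1640 with 25 mM HEPES, 10% FCS and gentamicin at 37 °C under 5% CO2, and plated at 4,000-20,000 cells/well. After 24” for “After 24”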

VCaP [7] = experiment: Antiproliferative activity against human VCaP cells assessed as T/C value at 3.2 x 10^-1 uM incubated for 96 hrs by propidium iodide based 2D monolayer assay; in short: as §2
VCaP [8] = experiment: Antiproliferative activity against human VCaP cells assessed as T/C value at 1 uM incubated for 96 hrs by propidium iodide based 2D monolayer assay
In short: as §1, with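 “Cells were kept in RPMI 1640 with 25 mM HEPES, 10% FCS and gentamicin at 37 °C under 5% CO2, and plated at 4,000-20,000 cells/well. After 24” for “After 24”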

VCaP [9] = experiment: Antiproliferative activity against human VCaP cells assessed as T/C value at 3.2 uM incubated for 96 hrs by propidium iodide based 2D monolayer assay
In short: as §1, with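 “Cells were kept in RPMI 1640 with 25 mM HEPES, 10% FCS and gentamicin at 37 °C under 5% CO2, and plated at 4,000-20,000 cells/well. After 24” for “After 24”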

VCaP [10] = experiment: Antiproliferative activity against human VCaP cells assessed as T/C value at 1 x 10^1 uM incubated for 96 hrs by propidium iodide based 2D monolayer assay
In short: as §1, with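 “Cells were kept in RPMI 1640 with 25 mM HEPES, 10% FCS and gentamicin at 37 °C under 5% CO2, and plated at 4,000-20,000 cells/well. After 24” for “After 24”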

VCaP [11] = experiment: Antiproliferative activity against human VCaP cells assessed as T/C value at 3.2 x 10^1 uM incubated for 96 hrs by propidium iodide based 2D monolayer assay; in short: as §2
VCaP [12] = experiment: Antiproliferative activity against human VCaP cells assessed as T/C value at 1 x 10^2 uM incubated for 96 hrs by propidium iodide based 2D monolayer assay
In short: as §1, with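 “Cells were kept in RPMI 1640 with 25 mM HEPES, 10% FCS and gentamicin at 37 °C under 5% CO2, and plated at 4,000-20,000 cells/well. After 24” for “After 24”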

LNCaP [13] = experiment: Antiproliferative activity against human LNCAP cells assessed as T/C value at 3.2 x 10^-3 uM incubated for 96 hrs by propidium iodide based 2D monolayer assay
In short: as §1, with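 “Cells were kept in RPMI 1640 with 25 mM HEPES, 10% FCS and gentamicin at 37 °C under 5% CO2, and plated at 4,000-20,000 cells/well. After 24” for “After 24”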

CNC(=O)c1ccc(N2C(=S)N(c3ccc(C#N)c(C(F)(F)F)c3)C(=O)C2(C)C)cc1F [ENZALUTAMIDE]
Activity (DU-145): Dose-dependent effect | IC50 (DU-145; DU-145, 96 h): 32.3 µM | IC70 (DU-145; DU-145, 96 h): 71.1 µM | Activity (CWR22R): Dose-dependent effect | IC70 (CWR22R; 22Rv1, 96 h): 36.5 µM | Activity (LNCaP [1]): Dose-dependent effect | IC70 (LNCaP [1]): 31.7 µM | Activity (VCaP [2]): Dose-dependent effect | IC50 (VCaP [2]): 53 µM | IC70 (VCaP [2]): > 100 µM | T/C (VCaP [3]): 106% | T/C (VCaP [4]): 106% | T/C (VCaP [5]): 104% | T/C (VCaP [6]): 101% | T/C (VCaP [7]): 88% | T/C (VCaP [8]): 85% | T/C (VCaP [9]): 85% | T/C (VCaP [10]): 85% | T/C (VCaP [11]): 85% | T/C (VCaP [12]): 44% | T/C (LNCaP [13]): 101%
